Laboratory results published in article PMC10908290 (Drug Design, Development and Therapy, 2024).
Converted amounts (≈) assume the structure as drawn.

Key:
E. coli (MTCC 739) = assay: Antibacterial disc diffusion, E. coli; format: cell-based; conditions: Escherichia coli, MTCC739, 24 h, read-out: Diameter of Growth Inhibition Zone
How it was run: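 Test compound dissolved in DMSO at 100 μg/mL and loaded onto 8 mm sterile filter-paper discs. E. coli MTCC 739 prepared from pure colonies in sterile saline, adjusted to 0.5 McFarland, and swabbed onto Mueller-Hinton agar. Plates incubated 24 h at 37°C, then zone of inhibition measured. Ampicillin as reference. Mean ± SD of three independent experiments.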

[1] = DPPH free radical scavenging; conditions: Table 6, unit not given
How it was run: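 Test compound solutions (25 or 100 µg/mL in methanol) added to 0.004% (w/v) methanolic DPPH. After 30 min incubation, absorbance read at 517 nm. Percent inhibition calculated against DPPH solution lacking test material. Run in triplicate.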

E. coli = assay: Minimum inhibitory concentration, E. coli; format: cell-based; conditions: Escherichia coli, read-out: Minimal Inhibitory Concentration (MIC)
[2] = Cytotoxic activity, normal Vero cell line; format: cell-based; conditions: African green monkey, Vero cells (normal cell line)
mushroom tyrosinase = assay: Mushroom tyrosinase inhibitory activity, spectrophotometric, L-DOPA substrate; format: biochemical
MCF-7 = assay: Cytotoxic activity, MCF-7; format: cell-based; conditions: for CC50: MCF7, read-out: LC50; for SI (Selectivity Index): IC50 value normal cell / IC50 value cancer cell (Vero / MCF-7)
S. aureus = assay: Minimum inhibitory concentration, S. aureus; format: cell-based; conditions: Staphylococcus aureus, read-out: Minimal Inhibitory Concentration (MIC)

SMILES	zone of inhibition at 100 µg/mL (E. coli (MTCC 739)) [mm]	Antioxidant activity (100 µg/mL) [1]	MIC (E. coli) [µg/mL]	CC50 [2] [µg/mL]	percentage of tyrosinase inhibition (mushroom tyrosinase; 25 µg/mL) [%]	percentage of tyrosinase inhibition (mushroom tyrosinase; 50 µg/mL) [%]	percentage of tyrosinase inhibition (mushroom tyrosinase; 100 µg/mL) [%]	Tyrosinase inhibition IC50 (mushroom tyrosinase; mean ± SE of three experiments) [µg/mL]	CC50 (MCF-7; Homo sapiens) [µg/mL]	IC (TGI) (MCF-7; Homo sapiens, MCF7, read-out: TGI) [µM]	SI (Selectivity Index) (MCF-7)	Cytotoxic activity (MCF-7; Table 6, unit not given, equals MCF-7 LC50)	MIC (S. aureus) [µg/mL]
CC1(C)S[C@@H]2[C@H](NC(=O)[C@H](N)c3ccccc3)C(=O)N2[C@H]1C(=O)O [Ampicillin]	17												
Cc1ccccc1NC(=O)C1C(=O)C(c2ccccc2)c2ccc3c(c21)C(=O)c1ccccc1C3=O (stereo not shown) [Compound 1, 2,6,11-Trioxo-3-Phenyl-N-(o-Tolyl)-2,3,6,11-Tetrahydro-1H-Cyclopenta[a]anthracene-1-Carboxamide]		58.11	> 100	93.01 ± 0.05 (≈ 197 µM)	13.72 ± 0.02	49.30 ± 1.06	51.23 ± 0.23	77.62 ± 1.20	87 ± 0.16 (≈ 185 µM)	60.1 ± 0.09	1.06	87.0± 0.16	64 (≈ 136 µM)
COc1cccc2c1C(=O)c1c(O)c3c(c(O)c1C2=O)C[C@@](O)(C(=O)CO)C[C@@H]3O[C@H]1C[C@H](N)[C@H](O)[C@H](C)O1 [Doxorubicin, reference compound]				19.85 ± 0.02 (≈ 36.5 µM)					0.74 ± 0.01 (≈ 1.36 µM)		26.82		
O=c1cc(CO)occ1O [Kojic acid, reference compound]					56.23 ± 1.12	67.21 ± 1.12	84.65 ± 1.62						
